Activity calls are given as the source filed them. No cut-off for these calls is given here.
Experiments:
Mus musculus [1] = test: Antitumor activity against mouse advanced Lewis lung carcinoma allografted in ip dosed BDF1 mouse assessed as complete regression of established tumor administered as single dose on day 6 or 7 post-tumor implantation; assay type: functional, organism-based
Procedure, shortened: (§1)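 BDF1 mice (C57Blk/6 × DBA/2) implanted sc by trocar with Lewis lung tumor fragments of about 40 mg, taken only from bacteriologically sterile donor tumors. Mice bearing tumors of about 400 mg (day 6-7) were selected. Each received a single ip dose on day 7, at or below the LD10 in normal mice. Groups were of 10 mice. Tumor weight was taken from calipers as w = ab²/2, measured at least twice weekly. Matched non-tumor mice served as toxicity controls.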

[2] = Ratio of ED50 for antitumor activity against mouse L1210 cells allografted in ip dosed mouse to LD10 for mouse
[3] = Antitumor activity against mouse early Lewis lung carcinoma allografted in BDF1 mouse assessed as increase in host life span at 13 mg/kg, ip administered as single dose on 1 or 2 days post-tumor implantation; assay type: functional; details: route intraperitoneal
Procedure, shortened: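 Early disease: BDF1 mice carrying sc trocar implants of about 40 mg Lewis lung fragments. One ip dose given on day 1 or 2 after implant, in distilled water or saline, at ≤0.5 ml. Endpoints were % increase in life-span of dying animals and delay in days for the primary tumor to reach 1 g. Untreated controls served as reference.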

[4] = Antitumor activity against mouse early Lewis lung carcinoma allografted in ip dosed BDF1 mouse assessed as disease cure administered as single dose on 1 or 2 days post-tumor implantation measured for 80 days post-drug treatment; assay type: functional
Procedure, shortened: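 BDF1 mice implanted sc by trocar with ~40 mg Lewis lung fragments from sterile donor tumors. A single ip dose was given on day 1 or 2 after implant, in water or saline vehicle. Cures were scored in animals observed for at least 80 days after treatment. Drug-toxicity controls were matched non-tumor-bearing mice monitored for body weight and deaths.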

Mus musculus [5] = test: Antitumor activity against mouse advanced Lewis lung carcinoma allografted in ip dosed BDF1 mouse assessed as disease cure administered as single dose on day 6 or 7 post-tumor implantation; assay type: functional, organism-based; procedure, shortened: as §1
[6] = Antitumor activity against mouse early Lewis lung carcinoma allografted in BDF1 mouse assessed as time delay in tumor growth at 13 mg/kg, ip administered as single dose on 1 or 2 days post-tumor implantation; assay type: functional; details: route intraperitoneal
Procedure, shortened: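 Sc trocar implants of about 40 mg Lewis lung fragments in BDF1 mice. A single ip injection was given on day 1 or 2, in water or physiological saline, at ≤0.5 ml. Tumor size came from caliper length and width as w = ab²/2, measured at least twice weekly. Growth delay is the extra days taken to reach 1 g, compared with untreated controls.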

Mus musculus [7] = test: Antitumor activity against mouse advanced Lewis lung carcinoma allografted in BDF1 mouse assessed as disease cure at 30 mg/kg, ip administered as single dose on 7th day post-tumor implantation measured for 80 days post-drug treatment; assay type: functional, organism-based; set-up: dose 30 mg/kg; procedure, shortened: as §1
[8] = Antitumor activity against mouse early Lewis lung carcinoma allografted in BDF1 mouse assessed as increase in host life span at 20 mg/kg, ip administered as single dose on 1 or 2 days post-tumor implantation; assay type: functional; details: route intraperitoneal
Procedure, shortened: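 BDF1 mice (C57Blk/6 × DBA/2) implanted sc by trocar with ~40 mg Lewis lung tumor fragments from bacteriologically sterile donor tumors. Single ip dose on day 1 or 2, as a solution or suspension in water (CMC or gum acacia) or saline (HPC or Tween 80). Read-out is […]. Same-dose toxicity controls were run in nontumor-bearing mice.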

Mus musculus [9] = test: Antitumor activity against mouse advanced Lewis lung carcinoma allografted in BDF1 mouse assessed as disease cure at 20 mg/kg, ip administered as single dose on 7th day post-tumor implantation measured for 80 days post-drug treatment; assay type: functional, organism-based; set-up: dose 20 mg/kg; procedure, shortened: as §1
[10] = Antitumor activity against mouse advanced Lewis lung carcinoma allografted in BDF1 mouse assessed as increase in host life span at 30 mg/kg, ip administered as single dose on 7th day post-tumor implantation; assay type: functional; details: route intraperitoneal
Procedure, shortened: (§2)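 BDF1 mice (C57Blk/6 × DBA/2) implanted sc by trocar with about 40 mg Lewis lung tumor fragments from bacteriologically sterile donors. Advanced-disease groups held tumors of about 400 mg by day 6-7, sized by caliper (w = ab²/2). Single ip injection on day 7, in water or saline vehicle, at or below the LD10 in normal mice. Tumors measured at least twice weekly.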

[11] = Antitumor activity against mouse advanced Lewis lung carcinoma allografted in BDF1 mouse assessed as increase in host life span at 20 mg/kg, ip administered as single dose on 7th day post-tumor implantation; assay type: functional; details: route intraperitoneal; procedure, shortened: as §2
Mus musculus [12] = test: Antitumor activity against mouse advanced Lewis lung carcinoma allografted in BDF1 mouse assessed as disease cure at 50 mg/kg, ip administered as single dose on 7th day post-tumor implantation measured for 80 days post-drug treatment; assay type: functional, organism-based; set-up: dose 50 mg/kg; procedure, shortened: as §2
Mus musculus [13] = test: Antitumor activity against mouse advanced Lewis lung carcinoma allografted in BDF1 mouse assessed as disease cure at 40 mg/kg, ip administered as single dose on 7th day post-tumor implantation measured for 80 days post-drug treatment; assay type: functional, organism-based; set-up: dose 40 mg/kg; procedure, shortened: as §2
[14] = Antitumor activity against mouse advanced Lewis lung carcinoma allografted in BDF1 mouse assessed as increase in host life span at 40 mg/kg, ip administered as single dose on 7th day post-tumor implantation; assay type: functional; details: route intraperitoneal; procedure, shortened: as §2
[15] = Antitumor activity against mouse advanced Lewis lung carcinoma allografted in BDF1 mouse assessed as increase in host life span at 50 mg/kg, ip administered as single dose on 7th day post-tumor implantation; assay type: functional; details: route intraperitoneal; procedure, shortened: as §2
[16] = Antitumor activity against mouse advanced Lewis lung carcinoma allografted in BDF1 mouse assessed as increase in host life span at 29 mg/kg, ip administered as single dose on 7th day post-tumor implantation; assay type: functional; details: route intraperitoneal; procedure, shortened: as §2
Mus musculus [17] = test: Antitumor activity against mouse advanced Lewis lung carcinoma allografted in BDF1 mouse assessed as disease cure at 11 mg/kg, ip administered as single dose on 7th day post-tumor implantation measured for 80 days post-drug treatment; assay type: functional, organism-based; set-up: dose 11 mg/kg; procedure, shortened: as §1
[18] = Antitumor activity against mouse advanced Lewis lung carcinoma allografted in ip dosed BDF1 mouse assessed as increase in host lifespan administered as single dose on day 6 or 7 post-tumor implantation; assay type: functional
Procedure, shortened: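 Advanced Lewis lung model: about 40 mg fragments implanted sc by trocar into BDF1 mice, and mice with tumors of about 400 mg (day 6-7) selected. Tumor weight from calipers, w = ab²/2. Agent given as one ip dose in distilled water or physiological saline. Nontumor-bearing mice received matching doses as toxicity controls.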

[19] = Antitumor activity against mouse advanced Lewis lung carcinoma allografted in BDF1 mouse assessed as increase in host life span at 11 mg/kg, ip administered as single dose on 7th day post-tumor implantation; assay type: functional; details: route intraperitoneal; procedure, shortened: as §2
Mus musculus [20] = test: Antitumor activity against mouse advanced Lewis lung carcinoma allografted in BDF1 mouse assessed as disease cure at 41 mg/kg, ip administered as single dose on 7th day post-tumor implantation measured for 80 days post-drug treatment; assay type: functional, organism-based; set-up: dose 41 mg/kg; procedure, shortened: as §1
Mus musculus [21] = test: Antitumor activity against mouse advanced Lewis lung carcinoma allografted in BDF1 mouse assessed as complete regression of established tumor at 27 mg/kg, ip administered as single dose on 7th day post-tumor implantation; assay type: functional, organism-based; set-up: dose 27 mg/kg; procedure, shortened: as §1
Mus musculus [22] = test: Antitumor activity against mouse advanced Lewis lung carcinoma allografted in BDF1 mouse assessed as complete regression of established tumor at 41 mg/kg, ip administered as single dose on 7th day post-tumor implantation; assay type: functional, organism-based; set-up: dose 41 mg/kg; procedure, shortened: as §1
Mus musculus [23] = test: Antitumor activity against mouse advanced Lewis lung carcinoma allografted in BDF1 mouse assessed as disease cure at 27 mg/kg, ip administered as single dose on 7th day post-tumor implantation measured for 80 days post-drug treatment; assay type: functional, organism-based; set-up: dose 27 mg/kg; procedure, shortened: as §1
[24] = Antitumor activity against mouse advanced Lewis lung carcinoma allografted in BDF1 mouse assessed as increase in host life span at 27 mg/kg, ip administered as single dose on 7th day post-tumor implantation; assay type: functional; details: route intraperitoneal; procedure, shortened: as §2
[25] = Antitumor activity against mouse advanced Lewis lung carcinoma allografted in BDF1 mouse assessed as increase in host life span at 41 mg/kg, ip administered as single dose on 7th day post-tumor implantation; assay type: functional; details: route intraperitoneal; procedure, shortened: as §2

In the case of `O=NN(CCCl)C(=O)N[C@H]1CC[C@@H](C(=O)O)CC1`, the inhibition (Mus musculus [1]) is reported as “Active”, the Ratio [2] is reported as 0.6 and the ILS at 13 mg/kg [3] is reported as 35%. The Activity [4] was over 50%, the Activity (Mus musculus [5]) was “inactive” and the Time [6] was 23 days. For the same molecule, the Activity (Mus musculus [7]) was “inactive”, the ILS at 20 mg/kg [8] was 0% and the Activity (Mus musculus [9]) was “inactive”. The ILS at 30 mg/kg [10] was 79% and the ILS at 20 mg/kg [11] was 90%.

With `O=NN(CCCl)C(=O)NC1CCCCC1` [LOMUSTINE] the Activity (Mus musculus [12]) was “inactive”, the Activity (Mus musculus [13]) was “inactive” and the inhibition (Mus musculus [1]) was “Active”. The ILS at 40 mg/kg [14] was 31%, the Activity (Mus musculus [5]) was “inactive” and the ILS at 50 mg/kg [15] was 15%.

In the case of `CCOC(=O)[C@H]1CC[C@H](NC(=O)N(CCCl)N=O)CC1`, the Activity (Mus musculus [5]) is reported as “Active”, the ILS at 29 mg/kg [16] is reported as 75% and the ILS at 30 mg/kg [10] is reported as 68%.

With `O=NN(CCCl)C(=O)NC1CCS(=O)(=O)CC1` the Activity (Mus musculus [17]) was “inactive”, the inhibition (Mus musculus [1]) was “inactive” and the Activity (Mus musculus [5]) was “inactive”. For the same molecule, the ILS [18] was over 25% and the ILS at 11 mg/kg [19] was 27%.

With `O=NN(CCF)C(=O)NC1CSCSC1` the Activity (Mus musculus [20]) was “inactive”, the inhibition (Mus musculus [1]) was “inactive” and the inhibition (Mus musculus [21]) was “inactive”. For the same molecule, the inhibition (Mus musculus [22]) was “inactive”, the Activity (Mus musculus [5]) was “inactive” and the ILS [18] was over 25%. For the same molecule, the Activity (Mus musculus [23]) was “inactive”, the ILS at 27 mg/kg [24] was 40% and the ILS at 41 mg/kg [25] was 21%.

Reference: ChEMBL document CHEMBL3271979, “Inhibition of solid tumors by nitrosoureas. 1. Lewis lung carcinoma” (1977)
